Reference: ChEMBL document CHEMBL1131490, “1,4-Cyclohexanecarboxylates: potent and selective inhibitors of phosophodiesterase 4 for the treatment of asthma” (J Med Chem, 1998)

Assays:
Phosphodiesterase 4 = Phosphodiesterase 4 (Homo sapiens, UniProt P27815+Q08499+Q07343+Q08493); assay: Inhibition activity against human monocyte derived PDE4 catalytic activity (LPDE4); format: protein assay
Canis familiaris [1] = assay: Emetic effect in dogs by intravenous administration; format: functional; conditions: Canis lupus familiaris
Homo sapiens = species: Homo sapiens; assay: (§1) Inhibition of lipopolysaccharide (LPS)-induced TNF alpha release by human monocytes; format: functional
Mus musculus [2] = species: Mus musculus; assay: Reversal of reserpine-induced hypothermia in the mouse; format: functional
Mus musculus [3] = species: Mus musculus; assay: Inhibition of lipopolysaccharide (LPS)-induced TNF alpha generation in mouse; format: functional; conditions: read-out: ID50 (the source's name)
Method in brief: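 Human monocytes adoptively transferred into mice, then LPS challenge. Compound dosed orally; human TNFα generation measured. ID50 taken from the mean response of three to eight animals.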

Cavia porcellus [4] = assay: Antigen-induced bronchoconstriction in guinea pigs after iv administration 10 min pre-treatment; format: functional; conditions: read-out: ID50 (the source's name)
Method in brief: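 Anesthetized guinea pigs, compound given intravenously, with bronchoconstriction provoked by antigen challenge.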

Oryctolagus cuniculus = species: Oryctolagus cuniculus; assay: Stimulation of acid secretion from rabbit parietal glands; format: functional
Canis familiaris [5] = species: Canis familiaris; assay: Emetic effect in dogs; format: functional; conditions: Canis lupus familiaris
Cavia porcellus [6] = assay: Antigen-induced bronchoconstriction in guinea pigs after peroral administration 1 hour pre-treatment; format: functional; conditions: po, read-out: ID50 (the source's name)
Mus musculus [7] = assay: Reversal of reserpine-induced hypothermia in the mouse on peroral administration; format: functional; conditions: po
[8] = as §1; format: functional
[9] = The value for hypothermia against antigen provocation (po); conditions: in vivo
Mus musculus [10] = species: Mus musculus; assay: Reversal of reserpine-induced hypothermia in mouse by peroral dose; format: functional; conditions: po

SMILES | IC50 (Phosphodiesterase 4) [µM] | ED50 (Cavia porcellus [4]) [mg/kg] | other results
COc1ccc([C@]2(C#N)CC[C@@H](C(=O)O)CC2)cc1OC1CCCC1 (stereo in doubt; 1) [CILOMILAST] | – | 1.8 | ED50 (Canis familiaris [1]): 4.6 mg/kg; IC50 (Homo sapiens): 0.11 µM; ED50 (Mus musculus [2]): 2.3 mg/kg; ED50 (Mus musculus [3]): 4.9 mg/kg; EC50 (Oryctolagus cuniculus): 0.8 µM
COc1ccc(C2(C#N)CCC(c3nnn[nH]3)CC2)cc1OC1CCCC1 (stereo not given) | 0.74 | – | –
COc1ccc([C@@H]2CNC(=O)C2)cc1OC1CCCC1 [(-)-ROLIPRAM] | – | 0.2 | ED50 (Canis familiaris [5]): 0.04 mg/kg; ED50 (Cavia porcellus [6]): 2 mg/kg; ED50 (Mus musculus [7]): 0.2 mg/kg; IC50 [8]: 0.07 µM; ED50 (Mus musculus [3]): 5.1 mg/kg; EC50 (Oryctolagus cuniculus): 0.004 µM
COc1ccc(C2CCC(C(=O)O)CC2)cc1OC1CCCC1 (stereo not given) | 1.2 | – | –
COc1ccc([C@@H]2CC(=O)N(Cc3ccc(N)cc3)C2)cc1OC1CCCC1 | 0.195 | 10 | –
COc1ccc(C2CC(=O)N(Cc3ccc(N)cc3)C2)cc1OC1CCCC1 (stereo not given) | 0.052 | 0.5 | –
COc1ccc(C2CCC(C(=O)O)C2)cc1OC1CCCC1 (stereo not given) | 1.2 | 0.5 | ED50 (Cavia porcellus [6]): 3 mg/kg; selectivity ratio [9]: 0.17; ED50 (Mus musculus [7]): 0.5 mg/kg
COc1ccc([C@H]2CNC(=O)C2)cc1OC1CCCC1 [S-ROLIPRAM] | – | 0.2 | ED50 (Cavia porcellus [6]): 2 mg/kg; ED50 (Mus musculus [10]): > 10 mg/kg
COc1ccc(C2CCC(=O)C2)cc1OC1CCCC1 (stereo not given) | 0.5 | – | –

Further lines, with some results ahead:

IC50 (Phosphodiesterase 4) [µM] | SMILES | ED50 (Cavia porcellus [4]) [mg/kg] | other results
0.08 | C#CC1(c2ccc(OC)c(OC3CCCC3)c2)CCC(=O)CC1 | – | –
0.32 | COc1ccc(C2(C(N)=O)CCC(=O)CC2)cc1OC1CCCC1 | – | –
0.044 | COc1ccc(C2(C#N)CCC(=O)CC2)cc1OC1CCCC1 | – | –
2.5 | COc1ccc(C2(CO)CCC(=O)CC2)cc1OC1CCCC1 | – | –
0.12 | COc1ccc(C2CCC(=O)CC2)cc1OC1CCCC1 | – | –
0.34 | COc1ccc(C2(C=O)CCC(=O)CC2)cc1OC1CCCC1 | – | –
1.18 | COc1ccc(C2(CF)CCC(=O)CC2)cc1OC1CCCC1 | – | –
